By EC50 is commonly meant the concentration giving half of the maximal effect.

Data set [1] deals with Human immunodeficiency virus 2. In words: Antiviral activity against Human immunodeficiency virus 2 ROD infected in human MT4 cells assessed as reduction in virus induced cytopathicity. In kind it is functional, organism-based. The settings on record: Human immunodeficiency virus 2, ISOLATE ROD. Put shortly:
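MT4 cells (1.5 × 10^5/ml) infected with HIV (MOI 0.01) were added to serial compound dilutions and incubated 5 days at 37°C in 5% CO2. Protection from virus-induced cell death was read by MTT tetrazolium colorimetry, giving an EC50 in micromolar.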
On the technique in general: Damage to the host cells serves as the signal in cytopathic effect assays.

For another data set, the system named is MT4. In words: Cytotoxicity against human MT4 cells by cell based assay. The gist of the method: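 Cytotoxicity in MT4 cells from cell-based assays gave a 50% cytotoxic concentration, reported as a median with first- to third-quartile values over the stated number of experiments.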
Data set [2] deals with Human immunodeficiency virus 1. Description: Antiviral activity against Human immunodeficiency virus 1 subtype D isolate 92UG001 infected in human PBMC cells by cell based assay. The settings on record: Human immunodeficiency virus 1, subtype D isolate 92UG001, PBMC.
The test system of data set [3] is Human immunodeficiency virus 1. In words: Antiviral activity against Human immunodeficiency virus 1 subtype B isolate WEJO infected in human PBMC cells by cell based assay.
The subject of data set [4] is Human immunodeficiency virus 1. In words: Antiviral activity against Human immunodeficiency virus 1 subtype C isolate 93IN101 infected in human PBMC cells by cell based assay. The conditions noted are these: Human immunodeficiency virus 1, subtype C isolate 93IN101, PBMC.
Data set [5] has as its system Human immunodeficiency virus 1. Description: Antiviral activity against Human immunodeficiency virus 1 subtype E isolate 92TH006 infected in human PBMC cells by cell based assay. The settings on record: Human immunodeficiency virus 1, subtype E 92TH006, PBMC.
The subject of data set [6] is Human immunodeficiency virus 1. In words: Antiviral activity against Human immunodeficiency virus 1 subtype D isolate 92UG024 infected in human PBMC cells by cell based assay. The conditions noted are these: Human immunodeficiency virus 1, subtype D 92UG024, PBMC.
Data set [7] deals with Human immunodeficiency virus 1. In words: Antiviral activity against Human immunodeficiency virus 1 subtype AE infected in human MT4 cells assessed as reduction in virus induced cytopathicity. In kind it is functional, organism-based. The gist of the method:
(§1)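 Recombinant viruses were made by recombining patient-derived HIV-1 RT-PR sequences into an RT-PR-deleted HXB2 proviral clone transfected into MT4 cells. Subtype was assigned from PR/RT sequence by Smith-Waterman alignment to HXB2. MT4 cells (1.5 × 10^5/ml) were infected at MOI 0.01 with serially diluted compound for 5 days at 37°C. Viability was read by MTT and EC50 derived.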

In data set [8] the test system is Human immunodeficiency virus 1. Description: Antiviral activity against Human immunodeficiency virus 1 subtype C isolate 93MW959 infected in human PBMC cells by cell based assay. The settings on record: Human immunodeficiency virus 1, subtype C isolate 93MW959, PBMC.
Data set [9] relates to Human immunodeficiency virus 1. In words: Antiviral activity against Human immunodeficiency virus 1 subtype A isolate 92UG029 infected in human PBMC cells by cell based assay. The settings on record: Human immunodeficiency virus 1, subtype A isolate 92UG029, PBMC.
The test system of data set [10] is Human immunodeficiency virus 1. Description: Antiviral activity against Human immunodeficiency virus 1 subtype F1 infected in human MT4 cells assessed as reduction in virus induced cytopathicity. The conditions noted are these: Human immunodeficiency virus 1, subtype F1, MT4. It counts as functional, organism-based. Put shortly:
as §1

Data set [11] concerns Human immunodeficiency virus 1. In words: Antiviral activity against Human immunodeficiency virus 1 subtype F isolate 93BR020 infected in human PBMC cells by cell based assay. The settings on record: Human immunodeficiency virus 1, subtype F isolate 93BR020, PBMC.
The test system of data set [12] is Human immunodeficiency virus 1. Description: Antiviral activity against Human immunodeficiency virus 1 subtype G isolate JV1083 infected in human PBMC cells by cell based assay. The settings on record: Human immunodeficiency virus 1, subtype G isolate JV1083, PBMC.
Data set [13] relates to Human immunodeficiency virus 1. In words: Antiviral activity against Human immunodeficiency virus 1 subtype G isolate G3 infected in human PBMC cells by cell based assay. The settings on record: Human immunodeficiency virus 1, subtype G isolate G3, PBMC.
The subject of data set [14] is Human immunodeficiency virus 1. Description: Antiviral activity against Human immunodeficiency virus 1 subtype B isolate JR-CSF infected in human PBMC cells by cell based assay.
Data set [15] concerns Human immunodeficiency virus 1. In words: Antiviral activity against Human immunodeficiency virus 1 subtype B isolate 93BR021 infected in human PBMC cells by cell based assay. The conditions noted are these: Human immunodeficiency virus 1, subtype B isolate 93BR021, PBMC.
In data set [16] the test system is Human immunodeficiency virus 1. In words: Antiviral activity against Human immunodeficiency virus 1 subtype O isolate BCF02 infected in human PBMC cells by cell based assay. The settings on record: Human immunodeficiency virus 1, subtype O isolate BCF02, PBMC.
In data set [17] the test system is Human immunodeficiency virus 1. Description: Antiviral activity against Human immunodeficiency virus 1 subtype A isolate 92UG037 infected in human PBMC cells by cell based assay. The conditions noted are these: Human immunodeficiency virus 1, subtype A isolate 92UG037, PBMC.
The subject of data set [18] is Human immunodeficiency virus 1. Description: Antiviral activity against Human immunodeficiency virus 1 subtype G infected in human MT4 cells assessed as reduction in virus induced cytopathicity. It counts as functional, organism-based. Put shortly: as §1
Data set [19] concerns Human immunodeficiency virus 1. Description: Antiviral activity against Human immunodeficiency virus 1 subtype A isolate 92RW020 infected in human PBMC cells by cell based assay. The settings on record: Human immunodeficiency virus 1, subtype A isolate 92RW020, PBMC.
In data set [20] the test system is Human immunodeficiency virus 1. In words: Antiviral activity against Human immunodeficiency virus 1 subtype G isolate RU132 infected in human PBMC cells by cell based assay. The settings on record: Human immunodeficiency virus 1, subtype G isolate RU132, PBMC.
Data set [21] deals with Human immunodeficiency virus 1. Description: Antiviral activity against Human immunodeficiency virus 1 subtype O isolate BCF03 infected in human PBMC cells by cell based assay. The conditions noted are these: Human immunodeficiency virus 1, subtype O isolate BCF03, PBMC.
The subject of data set [22] is Human immunodeficiency virus 1. In words: Antiviral activity against Human immunodeficiency virus 1 subtype E isolate 93TH073 infected in human PBMC cells by cell based assay. The settings on record: Human immunodeficiency virus 1, subtype E 93TH073, PBMC.
Data set [23] deals with Human immunodeficiency virus 1. In words: Antiviral activity against Human immunodeficiency virus 1 subtype F isolate 93BR029 infected in human PBMC cells by cell based assay. The settings on record: Human immunodeficiency virus 1, subtype F isolate 93BR029, PBMC.
In data set [24] the test system is Human immunodeficiency virus 1. Description: Antiviral activity against Human immunodeficiency virus 1 3B infected in human MT4 cells assessed as reduction in virus induced cytopathicity. In kind it is functional, organism-based. Put shortly: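 MT4 cells (1.5 × 10^5/ml) infected with HIV-1 IIIB at MOI 0.01 and added to serially diluted compound. Cultures incubated 5 days at 37°C under 5% CO2. Cell viability, as protection from virus-induced killing, read by MTT tetrazolium colorimetry. EC50 reported as median with first to third quartiles over n experiments.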

Data set [25] deals with Human immunodeficiency virus 1. Description: Antiviral activity against Human immunodeficiency virus 1 subtype (H) infected in human MT4 cells assessed as reduction in virus induced cytopathicity. It counts as functional, organism-based. The gist of the method: as §1
The test system of data set [26] is Human immunodeficiency virus 1. In words: Antiviral activity against Human immunodeficiency virus 1 subtype D isolate 92UG035 infected in human PBMC cells by cell based assay. The conditions noted are these: Human immunodeficiency virus 1, subtype D 92UG035, PBMC.
Data set [27] concerns Human immunodeficiency virus 1. Description: Antiviral activity against Human immunodeficiency virus 1 subtype BG infected in human MT4 cells assessed as reduction in virus induced cytopathicity. In kind it is functional, organism-based. The gist of the method:
as §1

The test system of data set [28] is Human immunodeficiency virus 1. Description: Antiviral activity against Human immunodeficiency virus 1 subtype D infected in human MT4 cells assessed as reduction in virus induced cytopathicity. In kind it is functional, organism-based. Put shortly:
as §1

Data set [29] concerns Human immunodeficiency virus 1. In words: Antiviral activity against Human immunodeficiency virus 1 subtype A1 infected in human MT4 cells assessed as reduction in virus induced cytopathicity. It counts as functional, organism-based. The conditions noted are these: Human immunodeficiency virus 1, subtype A1, MT4. Put shortly:
as §1

In data set [30] the test system is Human immunodeficiency virus 1. Description: Antiviral activity against Human immunodeficiency virus 1 subtype O misolate BCF01 infected in human PBMC cells by cell based assay. The settings on record: Human immunodeficiency virus 1, subtype O isolate BCF01, PBMC.
The test system of data set [31] is Human immunodeficiency virus 1. In words: Antiviral activity against Human immunodeficiency virus 1 subtype C infected in human MT4 cells assessed as reduction in virus induced cytopathicity. In kind it is functional, organism-based. Put shortly:
as §1

Data set [32] relates to Human immunodeficiency virus 1. In words: Antiviral activity against Human immunodeficiency virus 1 subtype E isolate CMU08 infected in human PBMC cells by cell based assay. The settings on record: Human immunodeficiency virus 1, subtype E isolate CMU08, PBMC.
Data set [33] has as its system Human immunodeficiency virus 1. In words: Antiviral activity against Human immunodeficiency virus 1 subtype F isolate 93BR019 infected in human PBMC cells by cell based assay. The settings on record: Human immunodeficiency virus 1, subtype F isolate 93BR019, PBMC.
The subject of data set [34] is Human immunodeficiency virus 1. In words: Antiviral activity against Human immunodeficiency virus 1 subtype C isolate 92BR025 infected in human PBMC cells by cell based assay. The conditions noted are these: Human immunodeficiency virus 1, subtype C isolate 92BR025, PBMC.
The test system of data set [35] is Human immunodeficiency virus 1. In words: Antiviral activity against Human immunodeficiency virus 1 subtype AG infected in human MT4 cells assessed as reduction in virus induced cytopathicity. In kind it is functional, organism-based. Put shortly:
as §1

Take `O=C1Nc2ccc(Cl)cc2[C@@](C#CC2CC2)(C(F)(F)F)O1` [EFAVIRENZ]: in data set [1], the EC50 was 24800 nM. In addition, the Activity in the data set on MT4 came out at 40.02 µM.
As for `Cc1cc(C#N)cc(C)c1Oc1nc(Nc2ccc(C#N)cc2)nc(N)c1Br` [ETRAVIRINE], the EC50 in [2] is 0.9 nM; in [3], 0.43 nM; in [4], 2.72 nM; in data set [5], 0.5 nM; in data set [6] it was 3.18 nM; in [7], 0.65 nM. Besides, the EC50 in data set [8] stood at 1.01 nM; in [9] it was 1.45 nM; in data set [10], 0.35 nM; in data set [11], 1.08 nM; in data set [12] it was 1.45 nM; in data set [13], 0.66 nM. Also, the concentration for a half-maximal effect (EC50) in [1] was found to be 5670 nM; in data set [14], 1.02 nM; in data set [15], 1.35 nM; in data set [16], 52.8 nM; in data set [17], 1.42 nM; in data set [18], 0.24 nM. For the same compound, the EC50 in data set [19] came to 0.48 nM; in data set [20], 1.7 nM; in data set [21], 149 nM; in data set [22], 0.21 nM; in data set [23], 1.06 nM; in data set [24], 2.73 nM. For the same compound, the EC50 in data set [25] is 0.51 nM; in data set [26] it was 0.44 nM; in data set [27], 0.67 nM; in data set [28] it was 1.13 nM; in data set [29], 1.39 nM; in data set [30] it was 16.4 nM. The EC50 worked out at 0.52 nM in data set [31]; 3.47 nM in data set [32]; 0.46 nM in data set [33]; 1.7 nM in [34]; 0.46 nM in [35]. Besides, in the data set with MT4, the Activity was > 64 µM.
For the compound `Cc1ccnc2c1NC(=O)c1cccnc1N2C1CC1` [NEVIRAPINE], the EC50 in [7] was 8.94 nM; in data set [10], 14.9 nM; in data set [1], > 31200 nM; in [18] it was 24.6 nM; in data set [24] it was 34.1 nM; in data set [25], 34.1 nM. For the same compound, the concentration giving a half-maximal response (EC50) was 26 nM in [27]; 24.2 nM in data set [28]; 9.32 nM in [29]; < 4.88 nM in [31]; 14.4 nM in data set [35]. Also, the Activity with MT4 was > 32 µM.

Source of the values: ChEMBL document CHEMBL1240360, “TMC278, a next-generation nonnucleoside reverse transcriptase inhibitor (NNRTI), active against wild-type and NNRTI-resistant HIV-1” (Antimicrob Agents Chemother, 2010).
